The text below walks through data of publication PMC9070660 (RSC Advances, 2019).

In one experiment the test system is SKOV3 cells. Description: MTT cell viability assay, SKOV3. It is filed as cell-based, human. Put shortly:
(§1)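 Culture: SKOV3 in RPMI-1640 with 10% FBS and penicillin-streptomycin at 37 °C, 5% CO2; OVCAR3 and IOSE80 in DMEM. Cells seeded at 1 × 10^4 per well, grown 24 h, then exposed to a range of test compound concentrations for 48 h. MTT (2 mg mL−1 stock) added, […]; formazan dissolved in DMSO; A490 read. IC50 calculated; SI = IC50 IOSE80/IC50 cancer line; three separate experiments.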

In the next experiment the test system is OVCAR3 cells. Briefly: MTT cell viability assay, OVCAR3. In kind it is cell-based, human. Put shortly: as §1
The next experiment has as its system IOSE80 cells. Description: MTT cell viability assay, normal ovarian epithelial cells IOSE80. The following applies: Homo sapiens, IOSE80, 48 h, read-out: IC50 (cell viability) IOSE80. It is filed as cell-based. The essentials:
as §1

Take `CC(=O)O[C@H]1C(=O)[C@@]2(C)[C@H]([C@H](OC(=O)c3ccccc3)[C@]3(O)C[C@H](OC(=O)[C@H](O)[C@@H](NC(=O)c4ccccc4)c4ccccc4)C(C)=C1C3(C)C)[C@]1(OC(C)=O)CO[C@@H]1C[C@@H]2O` [Paclitaxel]: the IC50 stood at 430 ± 30 nM with SKOV3 cells (Homo sapiens, SK-OV-3, 48 h, read-out: IC50 (cell viability) SKOV3); 380 ± 40 nM in the experiment on OVCAR3 cells (Homo sapiens, OVCAR-3, 48 h, read-out: IC50 (cell viability) OVCAR3); 1700 ± 100 nM in the experiment with IOSE80 cells. The “SI (selectivity index) SKOV3” value with SKOV3 cells (IC50 IOSE80 cell line/IC50 SKOV3) is listed as 4.0. Moreover, the “SI (selectivity index) OVCAR3” value with OVCAR3 cells (IC50 IOSE80 cell line/IC50 OVCAR3) is recorded as 4.5.
